According to ChEMBL document CHEMBL1148549, “A novel class of potent influenza virus inhibitors: polysubstituted acylthiourea and its fused heterocycle derivatives” (Bioorg Med Chem Lett, 2006):

Legend:
Influenza A virus = experiment: Inhibitory activity against influenza A3/Beijing/30/95 ([…]) virus in MDCK cells; format: functional, organism-based
Summary of the method: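 MDCK cells in 96-well plates were infected with influenza ([…]) virus at 50 PFU/well and treated with serially diluted compound. IC50 was calculated from the dilution series and reported in µM as the mean of at least three independent experiments run on different days.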

MDCK = experiment: Cytotoxicity in MDCK cells using MTS assay; format: functional, cell-based; conditions: Canis lupus familiaris

| Compound | IC50 (Influenza A virus) [nM] | Activity (MDCK) |
| --- | --- | --- |
| CC(C)(C)NC(=O)NC(=S)NC(=O)c1ccc(-c2ccccc2Cl)o1 | 1420 | Not toxic |
| CCOc1cc(Cl)nc(NC(=S)NC(=O)c2cccnc2Cl)n1 | > 20000 | Not toxic |
| COc1cc(Cl)nc(NC(=O)NC(=O)c2c(F)cccc2F)n1 | 15900 | Not toxic |
| CC(C)[C@H](C(=O)NC(=S)NC(=O)NC(C)(C)C)c1ccc(Cl)cc1 | 1350 | Not toxic |
| COc1cc(C)nc(NC(=S)NC(=O)c2ccc(-c3ccccc3Cl)o2)n1 | > 20000 | Not toxic |
| CCOc1cc(C)nc(NC(=S)NC(=O)c2ccc(-c3ccccc3Cl)o2)n1 | 1650 | Not toxic |
| CC(C)(C)NC(=O)NC(=O)NC(=O)c1ccccc1 | > 20000 | Not toxic |
| CC(C)(C)NC(=O)NC(=S)NC(=O)[C@H]1[C@@H](/C=C(\Cl)C(F)(F)F)C1(C)C | 510 | Not toxic |
| COC(=O)NC(=S)NC(=O)NC(C)(C)C | 1830 | Not toxic |
| CC(C)(C)NC(=O)NC(=S)NC(=O)[C@@H]1[C@@H](C=C(Cl)Cl)C1(C)C | 260 | Not toxic |
| O=C(NC(=S)Nc1nc(Cl)cc(Cl)n1)c1ccc(-c2ccccc2Cl)o1 | 14500 | Not toxic |
| COc1cc(OC)n2s/c(=N\C(=O)c3cccnc3)nc2n1 | > 20000 | Not toxic |
| CCOc1cc(C)nc(NC(=S)NC(=O)c2ccc(-c3ccc([N+](=O)[O-])cc3)o2)n1 | 11300 | Not toxic |
| CC(C)(C)NC(=O)NC(=S)NC(=O)c1ccc(-c2ccc([N+](=O)[O-])cc2)o1 | 1300 | Not toxic |
| COc1cc(C)nc(NC(=S)NC(=O)c2ccc(-c3ccc([N+](=O)[O-])cc3)o2)n1 | 1220 | Not toxic |
| CCOc1cc(OCC)nc(NC(=S)NC(=O)c2cccnc2Cl)n1 | > 20000 | Not toxic |
| COc1cc(Cl)nc(NC(=S)NC(=O)c2cccnc2Cl)n1 | 2590 | Not toxic |
| Cc1cc(Cl)nc(NC(=O)NC(=O)c2c(F)cccc2F)n1 | > 20000 | Not toxic |
| COc1cc(OC)nc(NC(=S)NC(=O)c2ccc(-c3ccccc3Cl)o2)n1 | 1770 | Not toxic |
| CC(C)(C)NC(=O)NC(=O)NC(=O)c1c(F)cccc1F | 14100 | Not toxic |
| CCOc1cc(OCC)nc(NC(=S)NC(=O)c2ccc(-c3ccccc3Cl)o2)n1 | 80 | Not toxic |
| COc1cc(OC)nc(NC(=S)NC(=O)c2ccc(-c3ccc([N+](=O)[O-])cc3)o2)n1 | > 20000 | Not toxic |
| CC(C)(C)NC(=O)NC(=S)NC(=O)COc1ccc(Cl)cc1Cl | 1670 | Not toxic |

| Compound | IC50 (Influenza A virus) [nM] | Activity (MDCK) |
| --- | --- | --- |
| COc1cc(OC)nc(NC(=S)NC(=O)c2cnc(Cl)c(Cl)c2)n1 | 18500 | Not toxic |
| CCOc1cc(OCC)n2s/c(=N\C(=O)c3ccc(-c4ccc([N+](=O)[O-])cc4)o3)nc2n1 | 5250 | Not toxic |
| COc1cc(OC)nc(NC(=O)NC(=O)c2c(F)cccc2F)n1 | > 20000 | Not toxic |
| COc1cc(OC)nc(NC(=S)NC(=O)c2cccnc2)n1 | > 20000 | Not toxic |
| CCOc1cc(Cl)nc(NC(=S)NC(=O)c2ccc(-c3ccccc3Cl)o2)n1 | > 20000 | Not toxic |
| CC(C)(C)NC(=O)NC(=S)NC(=O)c1ccccc1 | 1790 | Not toxic |
| CC(C)(C)NC(=O)NC(=S)NC(=O)c1c(F)cccc1F | 1430 | Not toxic |
| CCOc1cc(OCC)nc(NC(=S)NC(=O)c2ccc(-c3ccc([N+](=O)[O-])cc3)o2)n1 | > 20000 | Not toxic |
| COc1cc(Cl)nc2n/c(=N/C(=O)c3ccc(Cl)nc3)sn12 | 9320 | Not toxic |
| Cc1cc(=O)nc2nc(NC(=O)c3ccc(-c4ccc([N+](=O)[O-])cc4)o3)sn12 | 670 | Not toxic |
| COc1cc(Cl)nc(NC(=S)NC(=O)c2ccc(-c3ccccc3Cl)o2)n1 | 1290 | Not toxic |
| Cc1cc(O)nc(NC(=S)NC(=O)c2ccc(Cl)nc2)n1 | 8580 | Not toxic |
| Cc1cc(C)nc(NC(=O)NC(=O)c2c(F)cccc2F)n1 | > 20000 | Not toxic |
| COc1cc(Cl)nc(NC(=S)NC(=O)c2ccc(Cl)nc2)n1 | > 20000 | Not toxic |
| CCOc1cc(OCC)n2s/c(=N\C(=O)c3ccc(Cl)nc3)nc2n1 | 90 | Not toxic |
| CCOc1cc(C)nc2n/c(=N/C(=O)c3ccc(-c4ccccc4Cl)o3)sn12 | 350 | Not toxic |
| COc1cc(OC)n2s/c(=N\C(=O)c3cccnc3Cl)nc2n1 | 2410 | Not toxic |
| Cc1cc(O)nc(NC(=S)NC(=O)c2ccc(-c3ccccc3Cl)o2)n1 | 320 | Not toxic |
| CCOc1cc(OCC)nc(NC(=S)NC(=O)c2ccc(Cl)nc2)n1 | > 20000 | Not toxic |
| COc1cc(C)nc(NC(=S)NC(=O)c2ccc(Cl)nc2)n1 | > 20000 | Not toxic |
| CC(C)C(C(=O)NC(=O)NC(=O)NC(C)(C)C)c1ccc(Cl)cc1 (configuration not stated) | 15500 | Not toxic |
| Cc1cc(O)nc(NC(=S)NC(=O)c2ccc(-c3ccc([N+](=O)[O-])cc3)o2)n1 | 360 | Not toxic |
| Cc1cc(C)nc(NC(=S)NC(=O)c2cccnc2Cl)n1 | 7190 | Not toxic |
